Assay results reported in ChEMBL document CHEMBL1136094, “Novel, potent and selective cyclin D1/CDK4 inhibitors: indolo[6,7-a]pyrrolo[3,4-c]carbazoles” (Bioorg Med Chem Lett, 2003).
≈ marks a conversion by molar mass, not a printed value.

What was measured:
[1] = Aqueous solubility (in situ) in D5W after 1 week was determined; assay type: physicochemical; conditions: D5W
[2] = Inhibition of AMP-activated Protein Kinase at 100 nM; set-up: scale not given: the % may be the effect or the level left
How it was run: (§1)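 Panel profiling of isolated kinases with inhibitor at 100 nM and 500 nM. […] Remaining kinase activity is expressed as % of control and is the mean of duplicate assays.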

[3] = Inhibition of AMP-activated Protein Kinase at 500 nM; set-up: scale not given: the % may be the effect or the level left; how it was run: as §1
[4] = biological target: Tyrosine-protein kinase Blk (Homo sapiens) (UniProt P51451); experiment: Inhibition of B lymphoid tyrosine kinase at 100 nM; set-up: scale not given: the % may be the effect or the level left; how it was run: as §1
[5] = biological target: Calcium/calmodulin-dependent protein kinase type IV (Homo sapiens) (UniProt Q16566); experiment: Inhibition of Calcium/calmodulin-dependent protein kinase type IV at 100 nM; set-up: scale not given: the % may be the effect or the level left; how it was run: as §1
[6] = biological target: T1, Casein kinase II (Homo sapiens) (UniProt P67870+P68400+P19784); experiment: Inhibition of CK2 kinase at 100 nM; assay type: protein-complex assay; set-up: scale not given: the % may be the effect or the level left; how it was run: as §1
[7] = biological target: T1, Casein kinase II (Homo sapiens); experiment: Inhibition of CK2 kinase at 500 nM; assay type: protein-complex assay; set-up: scale not given: the % may be the effect or the level left; how it was run: as §1
[8] = biological target: Cyclin-dependent kinase 2/cyclin A (Homo sapiens) (UniProt P24941+P20248+P78396); experiment: Inhibition of Cyclin A-cyclin-dependent kinase 2 at 100 nM; assay type: protein-complex assay; set-up: scale not given: the % may be the effect or the level left; how it was run: as §1
[9] = biological target: CDK3/cyclin E (Homo sapiens) (UniProt P24864+O96020+Q00526); experiment: Inhibition of Cyclin E-cyclin-dependent kinase 3 at 100 nM; assay type: protein-complex assay; set-up: scale not given: the % may be the effect or the level left; how it was run: as §1
[10] = biological target: Cyclin-dependent kinase 4/cyclin D1 (Homo sapiens, UniProt P11802); experiment: Inhibitory activity against Cyclin D1-cyclin-dependent kinase 4 in enzymatic assay by measuring phosphorylation of Rb21; assay type: protein-complex assay
[11] = biological target: Tyrosine-protein kinase Fyn (Homo sapiens) (UniProt P06241); experiment: Inhibition of Fyn protein kinase at 500 nM; set-up: scale not given: the % may be the effect or the level left; how it was run: as §1
[12] = biological target: Glycogen synthase kinase-3 beta (Homo sapiens, UniProt P49841); experiment: Inhibition of Glycogen synthase kinase-3 beta
[13] = biological target: Mitogen-activated protein kinase kinase kinase 20 (Homo sapiens, UniProt Q9NYL2); experiment: Inhibition of MLK-7 kinase
[14] = biological target: Dual specificity mitogen-activated protein kinase kinase 7 (Homo sapiens) (UniProt O14733); experiment: Inhibition of MKK7-beta kinase at 100 nM; set-up: scale not given: the % may be the effect or the level left; how it was run: as §1
[15] = biological target: Ribosomal protein S6 kinase alpha-5 (Homo sapiens) (UniProt O75582); experiment: Inhibition of MSK-1 kinase at 500 nM; set-up: scale not given: the % may be the effect or the level left; how it was run: as §1
[16] = biological target: Mitogen-activated protein kinase 1 (Homo sapiens) (UniProt P28482); experiment: Inhibition of Mitogen-activated protein kinase 2 at 500 nM; set-up: scale not given: the % may be the effect or the level left; how it was run: as §1
[17] = biological target: Dual specificity mitogen-activated protein kinase kinase 4 (Homo sapiens) (UniProt P45985); experiment: Inhibition of mitogen-activated protein kinase kinase 4 at 100 nM; set-up: scale not given: the % may be the effect or the level left
How it was run: (§2)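 Panel of 39 kinases, each tested at 100 and 500 nM inhibitor. […] Activity is expressed as % of control and is the mean of duplicate assays.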

[18] = biological target: Dual specificity mitogen-activated protein kinase kinase 4 (Homo sapiens) (UniProt P45985); experiment: Inhibition of mitogen-activated protein kinase kinase 4 at 500 nM; set-up: scale not given: the % may be the effect or the level left; how it was run: as §2
[19] = biological target: Dual specificity mitogen-activated protein kinase kinase 6 (Homo sapiens) (UniProt P52564); experiment: Inhibition of mitogen-activated protein kinase kinase 6 at 500 nM; set-up: scale not given: the % may be the effect or the level left; how it was run: as §2
[20] = biological target: MAP kinase-activated protein kinase 2 (Homo sapiens) (UniProt P49137); experiment: Inhibition of mitogen-activated protein kinase-activated protein kinase 2 at 100 nM; set-up: scale not given: the % may be the effect or the level left; how it was run: as §2
[21] = biological target: 3-phosphoinositide-dependent protein kinase 1 (Homo sapiens) (UniProt O15530); experiment: Inhibition of PDK1 kinase at 100 nM; set-up: scale not given: the % may be the effect or the level left; how it was run: as §1
[22] = biological target: RAF proto-oncogene serine/threonine-protein kinase (Homo sapiens) (UniProt P04049); experiment: Inhibition of RAF proto-oncogene serine/threonine-protein kinase at 100 nM; set-up: scale not given: the % may be the effect or the level left; how it was run: as §2
[23] = biological target: Protein kinase C gamma type (Homo sapiens) (UniProt P05129); experiment: Inhibition of Protein kinase C gamma at 100 nM; set-up: scale not given: the % may be the effect or the level left; how it was run: as §1
[24] = biological target: Protein kinase C gamma type (Homo sapiens) (UniProt P05129); experiment: Inhibition of Protein kinase C gamma at 500 nM; set-up: scale not given: the % may be the effect or the level left; how it was run: as §2
[25] = biological target: Protein kinase C beta type (Homo sapiens) (UniProt P05771); experiment: Inhibition of Protein kinase C beta 2 at 100 nM; set-up: scale not given: the % may be the effect or the level left; how it was run: as §1
[26] = biological target: Protein kinase C beta type (Homo sapiens) (UniProt P05771); experiment: Inhibition of Protein kinase C beta 2 at 500 nM; set-up: scale not given: the % may be the effect or the level left; how it was run: as §1
[27] = biological target: MAP kinase-activated protein kinase 5 (Homo sapiens) (UniProt Q8IW41); experiment: Inhibition of Protein kinase PRAK at 100 nM; set-up: scale not given: the % may be the effect or the level left; how it was run: as §2
[28] = biological target: MAP kinase-activated protein kinase 5 (Homo sapiens) (UniProt Q8IW41); experiment: Inhibition of Protein kinase PRAK at 500 nM; set-up: scale not given: the % may be the effect or the level left; how it was run: as §2
[29] = biological target: Rho-associated protein kinase 2 (Homo sapiens) (UniProt O75116); experiment: Inhibition of Protein kinase ROCK2 at 100 nM; set-up: scale not given: the % may be the effect or the level left; how it was run: as §2
[30] = biological target: Rho-associated protein kinase 2 (Homo sapiens) (UniProt O75116); experiment: Inhibition of Protein kinase ROCK2 at 500 nM; set-up: scale not given: the % may be the effect or the level left; how it was run: as §2
[31] = biological target: Tyrosine-protein kinase Lyn (Homo sapiens) (UniProt P07948); experiment: Inhibition of Protein tyrosine kinase Lyn at 500 nM; set-up: scale not given: the % may be the effect or the level left; how it was run: as §2
[32] = biological target: Serine/threonine-protein kinase Chk1 (Homo sapiens) (UniProt O14757); experiment: Inhibition of Serine/threonine-protein kinase Chk1 at 100 nM; set-up: scale not given: the % may be the effect or the level left; how it was run: as §2
[33] = biological target: Ribosomal protein S6 kinase (P70S6K) (Homo sapiens) (UniProt Q9UBS0+P23443); experiment: Inhibition of Ribosomal protein S6 kinase (p70S6K) at 100 nM; assay type: protein-complex assay; set-up: scale not given: the % may be the effect or the level left; how it was run: as §2
[34] = biological target: Serine/threonine-protein kinase Sgk1 (Homo sapiens) (UniProt O00141); experiment: Inhibition of Serum/glucocorticoid regulated kinase at 100 nM; set-up: scale not given: the % may be the effect or the level left; how it was run: as §2
[35] = biological target: Serine/threonine-protein kinase Sgk1 (Homo sapiens) (UniProt O00141); experiment: Inhibition of Serum/glucocorticoid regulated kinase at 500 nM; set-up: scale not given: the % may be the effect or the level left; how it was run: as §2
[36] = biological target: Mitogen-activated protein kinase 12 (Homo sapiens) (UniProt P53778); experiment: Inhibition of Stress activated protein kinase 3 at 100 nM; set-up: scale not given: the % may be the effect or the level left; how it was run: as §2
[37] = biological target: Mitogen-activated protein kinase 12 (Homo sapiens) (UniProt P53778); experiment: Inhibition of Stress activated protein kinase 3 at 500 nM; set-up: scale not given: the % may be the effect or the level left; how it was run: as §2
[38] = biological target: Tyrosine-protein kinase CSK (Homo sapiens) (UniProt P41240); experiment: Inhibition of Tyrosine-protein kinase CSK at 500 nM; set-up: scale not given: the % may be the effect or the level left; how it was run: as §2
[39] = biological target: Proto-oncogene tyrosine-protein kinase Src (Homo sapiens) (UniProt P12931); experiment: Inhibition of c-Src protein tyrosine kinase at 100 nM; set-up: scale not given: the % may be the effect or the level left; how it was run: as §2
[40] = biological target: Proto-oncogene tyrosine-protein kinase Src (Homo sapiens) (UniProt P12931); experiment: Inhibition of c-Src protein tyrosine kinase at 500 nM; set-up: scale not given: the % may be the effect or the level left; how it was run: as §2
[41] = biological target: Mitogen-activated protein kinase 8 (Homo sapiens) (UniProt P45983); experiment: Inhibition of c-Jun N-terminal kinase 1-alpha 1 at 500 nM; set-up: scale not given: the % may be the effect or the level left; how it was run: as §2
[42] = biological target: Tyrosine-protein kinase ZAP-70 (Homo sapiens) (UniProt P43403); experiment: Inhibition of Zeta-chain (TCR) associated protein kinase 70 kDa (ZAP70) at 100 nM; set-up: scale not given: the % may be the effect or the level left; how it was run: as §2
[43] = biological target: Tyrosine-protein kinase ZAP-70 (Homo sapiens) (UniProt P43403); experiment: Inhibition of Zeta-chain (TCR) associated protein kinase 70 kDa (ZAP70) at 500 nM; set-up: scale not given: the % may be the effect or the level left; how it was run: as §2
[44] = biological target: Tyrosine-protein kinase Lck (Homo sapiens) (UniProt P06239); experiment: Inhibition of p56 Lck tyrosine kinase at 100 nM; set-up: scale not given: the % may be the effect or the level left; how it was run: as §2
[45] = biological target: Tyrosine-protein kinase Lck (Homo sapiens) (UniProt P06239); experiment: Inhibition of p56 Lck tyrosine kinase at 500 nM; set-up: scale not given: the % may be the effect or the level left; how it was run: as §2
[46] = biological target: Tyrosine-protein kinase Lyn (Homo sapiens) (UniProt P07948); experiment: Inhibition of Protein tyrosine kinase Lyn at 100 nM; set-up: scale not given: the % may be the effect or the level left

Dual specificity mitogen-activated protein kinase kinase 4 (Homo sapiens), sequence (P45985 whole entry): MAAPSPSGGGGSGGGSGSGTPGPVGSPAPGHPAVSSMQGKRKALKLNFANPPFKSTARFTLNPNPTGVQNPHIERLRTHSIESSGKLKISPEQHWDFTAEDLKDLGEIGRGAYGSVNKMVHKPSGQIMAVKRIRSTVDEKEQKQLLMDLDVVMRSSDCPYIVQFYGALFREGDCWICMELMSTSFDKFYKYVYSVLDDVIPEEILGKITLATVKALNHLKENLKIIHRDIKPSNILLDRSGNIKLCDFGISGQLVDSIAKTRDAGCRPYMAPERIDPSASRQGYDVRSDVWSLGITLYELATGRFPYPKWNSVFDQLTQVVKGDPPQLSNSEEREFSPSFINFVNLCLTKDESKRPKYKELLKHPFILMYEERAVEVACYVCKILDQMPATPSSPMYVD
Rho-associated protein kinase 2 (Homo sapiens), sequence (O75116 whole entry, looked up): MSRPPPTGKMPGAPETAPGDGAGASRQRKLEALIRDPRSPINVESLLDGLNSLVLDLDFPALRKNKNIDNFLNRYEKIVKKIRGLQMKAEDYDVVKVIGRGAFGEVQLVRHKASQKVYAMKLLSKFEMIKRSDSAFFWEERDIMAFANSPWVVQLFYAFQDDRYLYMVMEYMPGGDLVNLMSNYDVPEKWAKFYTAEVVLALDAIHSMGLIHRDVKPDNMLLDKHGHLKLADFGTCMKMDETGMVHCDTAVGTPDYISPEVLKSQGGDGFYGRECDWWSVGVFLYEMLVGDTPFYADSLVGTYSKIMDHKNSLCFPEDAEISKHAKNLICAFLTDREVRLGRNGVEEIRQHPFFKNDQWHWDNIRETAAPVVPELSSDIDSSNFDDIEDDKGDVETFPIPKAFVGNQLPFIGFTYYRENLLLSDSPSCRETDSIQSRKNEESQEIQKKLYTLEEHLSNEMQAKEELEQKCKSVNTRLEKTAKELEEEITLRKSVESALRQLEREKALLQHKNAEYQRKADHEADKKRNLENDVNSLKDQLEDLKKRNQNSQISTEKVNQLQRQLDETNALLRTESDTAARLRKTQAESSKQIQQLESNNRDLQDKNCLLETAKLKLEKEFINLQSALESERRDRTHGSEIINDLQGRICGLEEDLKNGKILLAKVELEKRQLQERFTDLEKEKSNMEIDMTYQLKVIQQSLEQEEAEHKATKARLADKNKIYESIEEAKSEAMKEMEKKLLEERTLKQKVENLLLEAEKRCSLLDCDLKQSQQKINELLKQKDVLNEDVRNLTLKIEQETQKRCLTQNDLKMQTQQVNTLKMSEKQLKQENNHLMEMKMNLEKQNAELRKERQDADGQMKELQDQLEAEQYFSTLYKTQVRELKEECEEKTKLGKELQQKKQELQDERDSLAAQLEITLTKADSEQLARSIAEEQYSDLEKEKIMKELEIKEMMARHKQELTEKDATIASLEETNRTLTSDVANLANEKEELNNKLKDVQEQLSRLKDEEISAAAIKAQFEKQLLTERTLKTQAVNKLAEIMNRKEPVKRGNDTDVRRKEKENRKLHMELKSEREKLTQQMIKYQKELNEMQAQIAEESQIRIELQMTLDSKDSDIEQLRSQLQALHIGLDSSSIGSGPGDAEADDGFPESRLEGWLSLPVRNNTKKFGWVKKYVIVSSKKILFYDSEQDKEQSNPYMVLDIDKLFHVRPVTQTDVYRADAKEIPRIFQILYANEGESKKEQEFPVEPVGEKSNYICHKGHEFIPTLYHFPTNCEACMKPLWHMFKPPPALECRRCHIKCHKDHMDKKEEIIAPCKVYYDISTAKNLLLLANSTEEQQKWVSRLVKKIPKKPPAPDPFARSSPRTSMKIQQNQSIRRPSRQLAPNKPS
Proto-oncogene tyrosine-protein kinase Src (Homo sapiens), sequence (P12931 2-536 limits assumed): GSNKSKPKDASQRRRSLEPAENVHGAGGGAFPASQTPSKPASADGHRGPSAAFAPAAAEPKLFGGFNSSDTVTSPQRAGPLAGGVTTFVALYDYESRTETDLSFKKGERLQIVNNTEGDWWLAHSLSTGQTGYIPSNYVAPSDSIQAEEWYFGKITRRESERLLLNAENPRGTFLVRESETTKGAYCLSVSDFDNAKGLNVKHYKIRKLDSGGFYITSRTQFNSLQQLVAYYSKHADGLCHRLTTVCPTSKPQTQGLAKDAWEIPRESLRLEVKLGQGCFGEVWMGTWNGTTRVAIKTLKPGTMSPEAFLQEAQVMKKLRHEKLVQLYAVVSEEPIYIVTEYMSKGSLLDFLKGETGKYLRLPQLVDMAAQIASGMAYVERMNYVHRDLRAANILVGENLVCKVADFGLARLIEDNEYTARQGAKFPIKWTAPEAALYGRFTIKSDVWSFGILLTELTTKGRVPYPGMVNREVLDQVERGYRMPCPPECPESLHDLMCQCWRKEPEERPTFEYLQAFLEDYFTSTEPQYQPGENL
Tyrosine-protein kinase Lck (Homo sapiens), sequence (P06239 2-509 limits assumed): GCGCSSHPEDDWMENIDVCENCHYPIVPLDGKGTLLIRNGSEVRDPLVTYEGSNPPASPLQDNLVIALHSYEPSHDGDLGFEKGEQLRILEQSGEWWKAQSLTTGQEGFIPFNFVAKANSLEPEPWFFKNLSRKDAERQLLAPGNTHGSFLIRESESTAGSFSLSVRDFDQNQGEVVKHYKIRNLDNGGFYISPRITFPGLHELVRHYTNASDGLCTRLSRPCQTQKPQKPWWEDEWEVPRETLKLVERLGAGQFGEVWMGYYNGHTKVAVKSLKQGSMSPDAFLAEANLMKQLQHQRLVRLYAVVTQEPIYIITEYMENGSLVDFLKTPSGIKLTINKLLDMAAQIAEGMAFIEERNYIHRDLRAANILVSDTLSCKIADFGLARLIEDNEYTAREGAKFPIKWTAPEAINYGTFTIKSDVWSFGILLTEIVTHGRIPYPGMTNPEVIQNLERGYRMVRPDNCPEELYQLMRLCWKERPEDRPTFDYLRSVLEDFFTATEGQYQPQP
Serine/threonine-protein kinase Sgk1 (Homo sapiens), sequence (O00141 whole entry): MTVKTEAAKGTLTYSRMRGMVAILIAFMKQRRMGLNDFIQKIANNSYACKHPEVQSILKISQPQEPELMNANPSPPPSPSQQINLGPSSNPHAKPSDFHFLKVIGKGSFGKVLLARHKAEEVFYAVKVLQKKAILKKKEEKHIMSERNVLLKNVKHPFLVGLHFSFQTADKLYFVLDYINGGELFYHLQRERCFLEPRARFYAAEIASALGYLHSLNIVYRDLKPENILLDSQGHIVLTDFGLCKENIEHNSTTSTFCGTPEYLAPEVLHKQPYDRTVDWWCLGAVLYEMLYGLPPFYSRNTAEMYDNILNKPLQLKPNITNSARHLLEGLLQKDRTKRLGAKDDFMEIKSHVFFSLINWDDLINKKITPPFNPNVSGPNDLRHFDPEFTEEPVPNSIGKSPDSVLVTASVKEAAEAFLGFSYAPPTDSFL
Mitogen-activated protein kinase 12 (Homo sapiens), sequence (P53778 whole entry): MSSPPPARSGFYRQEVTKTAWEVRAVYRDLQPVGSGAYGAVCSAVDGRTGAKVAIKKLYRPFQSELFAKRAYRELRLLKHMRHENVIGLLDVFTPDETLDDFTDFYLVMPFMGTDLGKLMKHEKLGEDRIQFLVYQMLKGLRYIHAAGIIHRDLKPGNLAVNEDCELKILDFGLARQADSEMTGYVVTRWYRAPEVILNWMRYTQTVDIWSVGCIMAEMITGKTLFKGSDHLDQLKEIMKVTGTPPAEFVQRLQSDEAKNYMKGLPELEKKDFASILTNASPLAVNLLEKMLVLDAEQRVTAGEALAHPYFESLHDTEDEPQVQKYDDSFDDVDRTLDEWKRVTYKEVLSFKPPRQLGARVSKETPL
MAP kinase-activated protein kinase 5 (Homo sapiens), sequence (Q8IW41 whole entry): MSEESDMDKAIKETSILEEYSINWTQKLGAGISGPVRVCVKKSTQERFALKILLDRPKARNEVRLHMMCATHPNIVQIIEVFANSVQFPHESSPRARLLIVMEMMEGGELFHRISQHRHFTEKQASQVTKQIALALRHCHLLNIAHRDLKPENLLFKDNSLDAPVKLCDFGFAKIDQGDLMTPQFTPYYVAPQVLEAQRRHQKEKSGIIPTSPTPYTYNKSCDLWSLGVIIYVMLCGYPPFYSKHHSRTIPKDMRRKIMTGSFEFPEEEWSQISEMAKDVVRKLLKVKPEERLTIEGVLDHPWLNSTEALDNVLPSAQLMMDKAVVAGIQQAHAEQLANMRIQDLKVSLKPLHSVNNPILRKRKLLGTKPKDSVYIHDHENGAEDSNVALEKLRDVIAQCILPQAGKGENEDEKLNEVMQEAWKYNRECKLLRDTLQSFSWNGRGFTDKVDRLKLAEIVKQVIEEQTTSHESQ

solubility at 168 h [1]: 8900 µg/mL (≈ 18 mM)
Control [2]: 98%
Control [3]: 95%
Control [4]: 74%
Control [5]: 108%
Control [6]: 99%
Control [7]: 94%
Control [8]: 83%
Control [9]: 89%
IC50 [10]: 0.019 µM
Control [11]: 74%
IC50 [12]: > 20 µM
IC50 [13]: 9.97 µM
Control [14]: 86%
Control [15]: 90%
Control [16]: 90%
Control [17]: 91%
Control [18]: 84%
Control [19]: 98%
Control [20]: 94%
Control [21]: 104%
Control [22]: 112%
Control [23]: 105%
Control [24]: 84%
Control [25]: 96%
Control [26]: 59%
Control [27]: 86%
Control [28]: 50%
Control [29]: 90%
Control [30]: 62%
Control [31]: 18%
Control [32]: 86%
Control [33]: 93%
Control [34]: 94%
Control [35]: 84%
Control [36]: 107%
Control [37]: 109%
Control [38]: 116%
Control [39]: 100%
Control [40]: 91%
Control [41]: 88%
Control [42]: 134%
Control [43]: 107%
Control [44]: 98%
Control [45]: 60%
Control [46]: 78%
Compound: Cn1ccc2ccc3c4[nH]c5c(CCCN[C@H]6CC[C@H](O)CC6)cccc5c4c4c(c3c21)C(=O)NC4=O
